Source: PubChem (The Scripps Research Institute Molecular Screening Center)
Compounds with a hit are over-represented: about 3% of the library has one in this group of screens.
HTR1A agonist: agonists of human 5-HT1a serotonin receptor; P08908; 65,000 compounds, 0.56% hits; CHO 5-HT1a Ga15 NFAT-bla reporter, FRET ratio; 0% basal, 100% maximal reference agonist; activation, % at 10 µM;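 active means activation above the screen-wide mean activation plus 3 SD, cut at about 19% in these data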;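 further: 0% = DMSO wells and 100% = 5-CT at EC100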
5HT1E ag: agonists of human 5-HT1E serotonin receptor. P28566. CHO 5-HT1E Ga15 NFAT-bla reporter, FRET; 0% DMSO wells, 100% control agonist wells. activation, % at 6 µM. 65,000 compounds, 0.69% hits. AID 574;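 active means activation above a set limit, the screen-wide mean activation plus 3 SD, cut at about 8.5% in these data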;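 further: 100% = positive control agonist at 1 µM giving full maximal response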
5-HT1A blocker: blocks the human serotonin 5-HT1a receptor | 62,000 compounds, 0.68% hits | P08908 | CHO 5-HT1a Ga15 NFAT-bla reporter, antagonist mode | inhibition, % at 10 µM;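 active means inhibition above the mean of all tested compounds plus 3 SD, cut at about 43% in these data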;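 further: receptor stimulated by 5-CT agonist at 100 nM near EC80; beta-lactamase reporter measured by ratiometric fluorescence of a cleavable substrate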
S1P3 ag: agonists of human S1P3 receptor; Q99500; S1P3 NFAT-BLA reporter cells, agonism, FRET ratio; relative to 1 µM S1P, basal subtracted; activation, % at 4.5 µM; 60,000 compounds, 0.1% hits; AID 373;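 active means activation above the screen-wide mean plus 3 SD, cut at about 4.5% in these data, passing the limit was not always enough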
Target sequence (Q99500 whole entry, looked up): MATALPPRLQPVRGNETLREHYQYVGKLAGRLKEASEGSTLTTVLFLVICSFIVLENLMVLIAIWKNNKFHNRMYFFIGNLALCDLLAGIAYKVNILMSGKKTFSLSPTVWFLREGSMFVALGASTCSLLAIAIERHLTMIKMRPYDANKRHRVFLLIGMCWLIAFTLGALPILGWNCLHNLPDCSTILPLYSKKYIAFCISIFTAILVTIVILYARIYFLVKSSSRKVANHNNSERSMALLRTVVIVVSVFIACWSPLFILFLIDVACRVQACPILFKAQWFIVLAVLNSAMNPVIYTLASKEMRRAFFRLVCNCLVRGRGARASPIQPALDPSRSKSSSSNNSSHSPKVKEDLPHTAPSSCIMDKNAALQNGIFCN
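material = human S1P3 NFAT-BLA reporter CHO cells | schedule = 4 h compound at 37 °C, 2 h substrate at RT | measured by = fluorescent BLA substrate, ex 405 nm, em 460/535 nm ratio | controls = 1 µM S1P reference | replication = primary once, confirmation triplicate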
5HT1E antag: blocks the human 5-HT1E serotonin receptor; 65,000 compounds, 0.99% hits; P28566; inhibition, % at 6 µM; CHO 5-HT1E Ga15 NFAT-bla reporter, FRET, antagonist;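 active means inhibition above a set limit, the mean inhibition across every tested compound plus 3 SD, cut at about 29% in these data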;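 further: signal is the 460 over 535 nm emission ratio of beta-lactamase substrate; 0% = agonist plus DMSO wells and 100% = wells without agonist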
S1P1 ag pot: S1P1 (human) agonism or agonism potentiation. P21453. S1P1 CRE-bla cells, forskolin, beta-lactamase FRET, potentiator mode; S1P1 agonist co-added at EC20, 2 nM; 100% = saturating reference agonist, 0% = basal. activation, % at 9.5 µM. 56,000 compounds, 0.57% hits;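 active means activation above a cutoff set at the mean activation of all tested compounds plus 3 SD, cut at about 54% in these data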;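 further: forskolin at 4 µM as EC80 and the EC20 agonist is SEW2871; 100% = SEW2871 at its EC100 plus forskolin at EC80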
* hit, by the source's call; nt = not tested or not shown.

SMILES | HTR1A agonist | 5HT1E ag | 5-HT1A blocker | S1P3 ag | 5HT1E antag | S1P1 ag pot
COCCCNC(=O)C(F)(F)C(F)(F)C(=O)NCCCOC | -1 | 0 | -2 | -1 | 2 | -6
O=S(=O)(c1ccc2oc3ccc(S(=O)(=O)N4CCCC4)cc3c2c1)N1CCCC1 | -2 | 0 | -6 | 0 | -6 | -5
CCOC(=O)C1CCCCN1Cc1ccccc1C(F)(F)F (configuration not stated) | -3 | -1 | -5 | 0 | -2 | 10
CN(C)CCOc1ccccc1Cc1ccccc1 | 2 | 16* | nt | -2 | -7 | -8
COc1ccccc1C(=O)n1nc(-c2ccccc2)nc1NCc1ccco1 | -2 | -1 | 44* | -1 | 0 | -26
Cc1cc(NC(=O)CSc2n[nH]c(CC(C)C)n2)no1 | -1 | 0 | 0 | 0 | -5 | 0
O=C(O)CCC(=O)N1CCc2cc(S(=O)(=O)N3CCC(Cc4ccccc4)CC3)ccc21 | 1 | 2 | 5 | -2 | -12 | 18
CCN(CC)CCCNC(=O)N[C@@H](Cc1ccccc1)C(=O)O | -1 | 0 | -4 | 1 | -7 | -19
CCOC(=O)N1CCC(Nc2c(N3CCN(c4cccc(C(F)(F)F)c4)CC3)c(=O)c2=O)CC1 | 8 | 0 | -10 | 1 | -7 | -29
Cn1cc(/C(Cc2ccccc2)=N\O)c2ccccc21 | -5 | 57* | 31 | -1 | 0 | 11
CCCNC(=O)c1ccc2c(c1)ncn2-c1ccccc1OC | -3 | 1 | 17 | 0 | 1 | -29
Fc1cc(Br)ccc1Nc1nc2ccccc2n2nnnc12 | 3 | 15* | -16 | -1 | -11 | -29
O=C(NCc1cccs1)C1CCN(S(=O)(=O)c2cccc3nsnc23)CC1 | 1 | -2 | 6 | 0 | -7 | -9
Cc1occc1-c1nnc(SCC(=O)NC(C)(C)C)n1C(C)c1ccccc1 (configuration not stated) | 1 | 43* | 10 | 0 | 0 | 7
O=C(CCn1c(=O)sc2ccccc21)NCc1cccs1 | 74* | -2 | 10 | nt | 13 | nt
CCOC(=O)c1cc2c(ccn2C)n1CC(=O)N1CCN(c2ccccc2)CC1 | -2 | 0 | 4 | 0 | -14 | 12
Cn1c(/C=N/n2cnnc2)nc2ccccc21 | 12 | 1 | -5 | -1 | 4 | 0
CCOC(=O)c1[nH]c(C)c(C(=O)Nc2ccccc2C)c1C | 1 | 0 | 17 | -1 | 23 | 28
CCOC(=O)c1cccc(NC(=O)Cn2c(CC(=O)N3CCCC3)nc3ccccc32)c1 | -3 | 0 | 6 | 0 | -3 | -27
COc1ccccc1NC(=O)N1CCc2[nH]c3ccc(F)cc3c2C1 | 1 | -2 | 29 | 1 | 29* | 13
CCOC(=O)N1CCN(C(=O)C2COc3ccccc3O2)CC1 (configuration not stated) | -1 | 3 | -2 | nt | -2 | nt
CC1=C(C(=O)NCc2ccccn2)C2(CCC(C)CC2)OC1=O (configuration not stated) | -5 | 2 | 1 | -1 | -1 | -28
COc1ccccc1-c1nc(-c2ccc(Br)cc2)no1 | -4 | 0 | 14 | -2 | 6 | 78*
Cc1cccc(-n2ncc3c(NCc4ccccc4)ncnc32)c1 | 1 | 0 | 11 | 0 | 26 | 18
Cc1nnc(SCC(=O)N2CCC(c3noc4ccc(F)cc34)CC2)s1 | -2 | 1 | 24 | 0 | 16 | 69*
SMILES | HTR1A agonist | 5HT1E ag | 5-HT1A blocker | S1P3 ag | 5HT1E antag | S1P1 ag pot
Cc1cc(C)n(-c2nc(NCC(C)O)c3c4c(sc3n2)CCCC4)n1 (configuration not stated) | 2 | 1 | -3 | 29* | -6 | -85
CCCn1c(=NC(=O)c2ccco2)c(C(=O)OCC)cc2c(=O)n3ccccc3nc21 | 7 | 3 | 22 | 0 | 2 | nt
CCOC(=O)c1cc2c(ccn2C)n1Cc1ccccc1C | -2 | 0 | 44* | -1 | 29 | -8
CC(C)(C)OCC(NC(=O)C(CC(N)=O)NC(=O)OC(C)(C)C)C(=O)OC(C)(C)C (configuration not stated) | -3 | 1 | -5 | -1 | 4 | 2
O=C(Nc1ccc(N2CCOCC2)c(F)c1)c1ccncc1 | -2 | -1 | 10 | -1 | 6 | 16
CCOC(=O)C1CCCN(C/C(O)=C(\C#N)c2nc(-c3ccccc3)cs2)C1 (configuration not stated) | -1 | 0 | 10 | 0 | -1 | 6
CCOC(=O)C1CCN(C(=O)COc2ccc(S(=O)(=O)NC(C)C)cc2Cl)CC1 | 48* | 0 | -7 | 1 | 1 | -7
CCCn1cnc2c(c1=O)c1nc3ccccc3nc1n2Cc1ccccc1OC | -1 | -1 | 1 | -1 | 7 | -10
CC(=O)C(Sc1nc(-c2ccc(F)cc2)nc2c1c(=O)n(C)c(=O)n2C)C(C)=O | 2 | -1 | 6 | 0 | 97* | 7
CCC(=O)OC1=C2C(=Nc3c(c(=O)n(C)c(=O)n3C)C2c2ccccc2)c2ccccc21 (configuration not stated) | 1 | 0 | nt | -2 | -12 | -4
Cc1ccc(-n2ncc3c(N4CCCC4)ncnc32)c(C)c1 | 0 | 0 | nt | -3 | 13 | -11
CN(C)CCCN(CCCNC(=O)/C=N/O)Cc1ccccc1 | -3 | 26* | nt | -2 | 5 | 5
CC(C)CC(c1nnnn1Cc1ccco1)N1CCN(c2cccc(Cl)c2)CC1 (configuration not stated) | 5 | -2 | 46* | -1 | 13 | 5
Cc1cccc(N2CCN(C(=O)Cc3c(C(=O)O)[nH]c4ccc(Cl)cc34)CC2)c1C | -3 | 60* | -4 | -1 | -5 | -61
CCn1nnc(-c2ccccc2NC(=O)c2cc(OC)c(OC)c(OC)c2)n1 | 1 | 1 | 3 | 0 | 31* | -47
Cn1c(=O)cc(SCC(=O)NCCCN2CCN(c3ccccc3F)CC2)c2ccccc21 | 14 | 1 | 60* | -1 | -3 | 8
O=C(OC(C(=O)NCc1cccs1)c1ccccc1Cl)c1ccco1 (configuration not stated) | -1 | -1 | 8 | 0 | 0 | 9
COc1cccc(-c2nnc3n2N=C(c2cc(OC)ccc2OC)CS3)c1 | 1 | -1 | 12 | nt | 44* | nt
COc1cc2c(cc1OC)/C(=C/C#N)NC(C)(C)C2 | -1 | -1 | 46* | 0 | 44* | -15
COc1nc(OC)nc(N2CCC(C(=O)Nc3cccc4ccccc34)CC2)n1 | -4 | 0 | 10 | -1 | 8 | -16
